E-sel inducer – E-selectin induction on HUVECs; activation, % at 7.58 µM; HUVEC E-selectin immunofluorescence imaging; normalized: neutral wells 0, TNF-alpha wells 100; 260,000 compounds, 0.37% hits; AID 686992;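 active = mean E-selectin-positive cell signal at least 10% of the positive control, reached in at least 60% of replicates, without over 20% cell loss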
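Test system – human umbilical vein endothelial cells (HUVEC), E-selectin induction · Input – 3,000 HUVEC seeded per well · Buffer or medium – EGM-2, gelatin · Compound dosing – single-point compound dose · Detection – immunofluorescence imaging · Measure – percent E-selectin-positive cells · Controls – TNF-alpha high, DMSO low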
S100A4 inh HTS – S100A4-myosin IIA interaction inhibition; P26447; S100A4/TAMRA-MyoIIA peptide fluorescence polarization; inhibition, % at 10.7 µM; 360,000 compounds, 0.14% hits; AID 652163;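 active = mean inhibition of at least 70% across replicates, with every replicate also reaching that level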
Target sequence (P26447 whole entry, looked up): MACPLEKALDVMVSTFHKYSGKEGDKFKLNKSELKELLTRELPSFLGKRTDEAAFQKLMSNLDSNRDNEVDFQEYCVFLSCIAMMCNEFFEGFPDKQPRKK
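Material: S100A4 monomer protein / Buffer or medium: 50 mM HEPES pH 7.2, 10 mM CaCl2, 100 mM KCl / Times: 5 min incubation before reading / Benchmarks: neutral control DMSO, positive control TFP / Reagent: labelled myosin peptide probe, 5 nM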
HIV Env fusion – HIV envelope-mediated fusion inhibition. 360,000 compounds, 1.1% hits. AID 651610. HeLa-JRFL Env/CEM21 cell fusion, luciferase. inhibition, % at 12.3 µM;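 active = mean replicate inhibition score of at least 50 and every replicate individually at or above 50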;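 also: 0% = plate neutral controls and 100% = maraviroc near 300 nM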
CFTR F508del cor – correctors of CFTR F508del function in bronchial epithelial cells. 350,000 compounds, 0.36% hits. AID 720511. CFBE cells, YFP halide quenching; stimulated with forskolin plus potentiator P3; % fluorescence drop versus neutral controls. activity (quench increase), % at 7.58 µM;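 active = mean added fluorescence quench of at least 8% versus neutral control, with both replicates also reaching 8%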;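 also: cells transiently co-express mutant CFTR-F508del with the halide-sensitive YFP; corrector assay measuring rescue of mutant channel to the surface after 24 h compound exposure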
FGF22 binding – FGF22 (human) thermal shift binding; Q9HCT0; recombinant FGF22 thermal shift, SYPRO orange fluorescence; percent of sucrose octasulfate shift, DMSO zero; activity (Tm shift, normalised), % at 9.99 µM; 340,000 compounds, 1.5% hits;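 active = mean Tm shift, scaled 0 neutral to 100 positive control, at about 1.3% or above, every replicate too, limit read from the data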
Target sequence (Q9HCT0 whole entry, looked up): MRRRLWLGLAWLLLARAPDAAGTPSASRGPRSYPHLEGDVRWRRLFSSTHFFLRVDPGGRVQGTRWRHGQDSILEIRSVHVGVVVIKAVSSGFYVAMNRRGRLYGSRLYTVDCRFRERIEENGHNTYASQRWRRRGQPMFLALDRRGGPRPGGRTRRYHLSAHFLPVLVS
Starred values were filed as active, the others as inactive; [ ] = another dose, or the depositor's remark. An excerpt weighted towards active compounds, which were near 2.7% of everything screened.

Screening Cc1ccc(C(=O)CC(=O)c2cccc(F)c2)c(O)c1 returned HIV Env fusion 61.4*.
Screening Cc1nc(N/N=C/c2ccccn2)sc1C returned E-sel inducer 8.2, S100A4 inh HTS -1.3, HIV Env fusion 106.9* and FGF22 binding -0.1.
`CCOc1ccccc1CN1[C@@H](c2ccc(OC)cc2)CC(C(=O)OC)(C(=O)OC)[C@H]1c1ccccc1` gave E-sel inducer -0.1, S100A4 inh HTS 0.6, HIV Env fusion 60.9*, CFTR F508del cor 0.0 and FGF22 binding -0.2.
Screening COc1ccc(CN(C)C[C@@H]2Oc3ccc(NC(=O)Nc4ccc(F)cc4)cc3CC(=O)N([C@H](C)CO)C[C@H]2C)cc1 returned E-sel inducer 82.6*, S100A4 inh HTS 0.0, CFTR F508del cor -2.2 and FGF22 binding -0.4.
Screening C[C@H](CO)N1C[C@H](C)[C@@H](CN(C)C(=O)c2ccc(F)cc2)OCc2ccccc2-c2ccccc2C1=O returned E-sel inducer 2.6, S100A4 inh HTS 9.2, HIV Env fusion -9.0[16.7 µM], CFTR F508del cor 1.4 and FGF22 binding 0.0.
For COc1ccccc1S(=O)(=O)N(C)C[C@@H]1Oc2cc(C#CCC(C)C)ccc2S(=O)(=O)N([C@H](C)CO)C[C@H]1C the results were S100A4 inh HTS 2.6, HIV Env fusion 24.0[16.7 µM], CFTR F508del cor -1.3 and FGF22 binding -0.4.
For COc1ccc(NC(=O)CSc2nc3ccsc3c(=O)n2CCC(=O)O)cc1 the results were E-sel inducer 3.6, S100A4 inh HTS -3.7, HIV Env fusion 60.1*, CFTR F508del cor -2.9 and FGF22 binding -0.1.
Screening Cc1noc(C)c1NC(=O)Nc1ccc2c(c1)CC(=O)N([C@@H](C)CO)C[C@H](C)[C@H](CN(C)C)O2 returned E-sel inducer -2.2, S100A4 inh HTS 4.6, CFTR F508del cor -0.8 and FGF22 binding 0.1.
For Nc1nc2c(ncn2[C@H]2C[C@H](O)[C@@H](CO)O2)c(=O)[nH]1 the results were E-sel inducer -2.5, S100A4 inh HTS -1.2, HIV Env fusion -0.1, CFTR F508del cor 5.9 and FGF22 binding 0.1.
`CO[C@H]1CN(C)C(=O)c2cc(NS(=O)(=O)Cc3ccccc3)ccc2OC[C@@H](C)NC[C@@H]1C` gave E-sel inducer 0.1, S100A4 inh HTS 8.1, HIV Env fusion -13.3[16.7 µM], CFTR F508del cor -3.0 and FGF22 binding 0.1.
For C/C=C/c1cnc2c(c1)C(=O)N([C@@H](C)CO)C[C@H](C)[C@H](CN(C)S(=O)(=O)c1ccccc1F)O2 the results were E-sel inducer 0.2, S100A4 inh HTS 8.3, HIV Env fusion -8.0[16.7 µM], CFTR F508del cor -1.9 and FGF22 binding 0.3.
Screening Cn1c(=O)oc2cc(S(=O)(=O)NCc3ccncc3)ccc21 returned HIV Env fusion 100.1*.
For O=C1O[C@@H](c2ccccc2)[C@@H](c2ccccc2)N2[C@@H](c3ccc(OCCO)cc3)[C@]3(C(=O)Nc4ccc(C#CC5=CCCCC5)cc43)[C@@H](C(=O)N3CCCCCCC3)[C@H]12 the results were S100A4 inh HTS -19.9, HIV Env fusion 0.2[16.7 µM], CFTR F508del cor -6.5 and FGF22 binding -0.2.
Screening CC(C)(C)OC(=O)CC[C@@H](C(=O)NCCCCCCCCCCC(=O)N1CCN(C(=O)OC(C)(C)C)CC1)n1cc(CCCCCNC(=O)OC(C)(C)C)nn1 returned E-sel inducer 0.1, S100A4 inh HTS -6.4, HIV Env fusion 8.7, CFTR F508del cor 1.2 and FGF22 binding 0.2.
Screening COc1cccc(NC(=O)c2ccc(OC(F)(F)F)cc2)c1 returned E-sel inducer 41.9*, S100A4 inh HTS 10.4, HIV Env fusion -216.1, CFTR F508del cor 0.7 and FGF22 binding 0.1.
C[C@@H]1CN([C@H](C)CO)C(=O)c2cc(-c3ccccc3F)cnc2O[C@@H]1CN(C)Cc1ccccc1 was read as E-sel inducer 0.8, S100A4 inh HTS 6.3, HIV Env fusion 4.7[16.7 µM], CFTR F508del cor 0.0 and FGF22 binding 0.2.
CC1(C)N=C(N)N=C(N)N1CCCCc1ccccc1 was read as E-sel inducer 0.2, S100A4 inh HTS -0.8, HIV Env fusion 74.5* and CFTR F508del cor 6.6.
`COc1ccc(S(=O)(=O)N(C)C[C@H]2Oc3ccc(NC(=O)C4CCCCC4)cc3CC(=O)N([C@H](C)CO)C[C@@H]2C)cc1` gave E-sel inducer -0.4, S100A4 inh HTS 1.4, HIV Env fusion -0.4[16.7 µM], CFTR F508del cor -1.4 and FGF22 binding -0.3.
`O=C(C(=O)N1CCOCC1)c1c[nH]c2ccccc12` gave S100A4 inh HTS 1.4, HIV Env fusion -5.5, CFTR F508del cor 4.1 and FGF22 binding 43.2*.
For O=C(Nc1ccc(Cl)cc1)Nc1nnc(CSCc2ccc(Cl)cc2)s1 the results were E-sel inducer 0.1, S100A4 inh HTS -7.7, HIV Env fusion 71.4* and FGF22 binding -0.7.
Screening CC(C)NC(=O)N(C)C[C@@H]1Oc2ncc(-c3cncnc3)cc2C(=O)N([C@@H](C)CO)C[C@H]1C returned E-sel inducer -0.7, S100A4 inh HTS 5.9, HIV Env fusion -1.6[16.7 µM], CFTR F508del cor 1.2 and FGF22 binding -0.2.
Screening CCC(=O)N1CCN(c2ccc(NC(=O)c3ccc(Br)o3)cc2)CC1 returned S100A4 inh HTS 0.7, HIV Env fusion 12.5, CFTR F508del cor -0.6 and FGF22 binding 43.8*.
NC(=O)CC(NC(=O)Cc1ccc(Br)cc1)c1ccc(NCC2CC2)c([N+](=O)[O-])c1 (stereo not given) was read as E-sel inducer 0.0, S100A4 inh HTS 15.3, HIV Env fusion -7.1, CFTR F508del cor 2.4 and FGF22 binding 0.2.
CCN(C[C@H]1N[C@@](CC)(C(=O)OC)[C@H]2C(=O)N(Cc3ccccc3)C(=O)[C@@H]12)C(=O)Nc1ccc(OC)cc1 was read as E-sel inducer 0.7, S100A4 inh HTS -2.5, HIV Env fusion 87.1*, CFTR F508del cor 3.7 and FGF22 binding -0.5.
`Cc1ccc(OCCC(=O)NNC(=O)c2ccc(Br)cc2)cc1` gave E-sel inducer -0.5, S100A4 inh HTS -42.1, HIV Env fusion 3.8, CFTR F508del cor 8.6* and FGF22 binding 0.1.
For COc1cccc(NC(=O)N2C[C@H](O)COC[C@H]3O[C@@H](CC(=O)NCCCN4CCOCC4)CC[C@@H]32)c1 the results were E-sel inducer 0.2, CFTR F508del cor -1.2 and FGF22 binding 0.3.
`CC(C)N1C(=O)c2ccccc2NC(=O)C1C(=O)NCc1ccccc1` (stereo not given) gave E-sel inducer 1.1, S100A4 inh HTS -11.7, HIV Env fusion 59.5*, CFTR F508del cor -0.6 and FGF22 binding 0.2.
Screening Cc1ccc(S(=O)(=O)N(C)C[C@H]2Oc3ccc(NC(=O)CCCN(C)C)cc3CC(=O)N([C@@H](C)CO)C[C@@H]2C)cc1 returned E-sel inducer 1.6, S100A4 inh HTS -7.4, CFTR F508del cor 0.6 and FGF22 binding -0.3.
For CO[C@@H](CN(C)Cc1ccc(-c2ccccn2)cc1)[C@H](C)CN(C(=O)Nc1ccc(F)cc1)[C@H](C)CO the results were E-sel inducer 0.0, S100A4 inh HTS 1.4, CFTR F508del cor 0.2 and FGF22 binding 8.2*.
For CCC(=O)N[C@H]1CC[C@H](CCNC(=O)Nc2ccc(F)cc2)O[C@H]1CO the results were E-sel inducer -0.3, S100A4 inh HTS 12.0, HIV Env fusion 2.3[16.7 µM], CFTR F508del cor 1.8 and FGF22 binding -0.2.
Screening Cc1ccc(S(=O)(=O)N(C)C[C@H]2Oc3cc(C4=CCCC4)ccc3S(=O)(=O)N([C@H](C)CO)C[C@H]2C)cc1 returned E-sel inducer -0.3, S100A4 inh HTS 6.1, HIV Env fusion 60.2*[16.7 µM], CFTR F508del cor -2.3 and FGF22 binding 0.2.
For CCN1/C(=C\C(=S)Nc2ccccc2)Sc2ccccc21 the results were E-sel inducer 0.4, S100A4 inh HTS -15.2, HIV Env fusion -10.3, CFTR F508del cor 2.9 and FGF22 binding 44.2*.

Screens (PubChem)
